Measurements from ChEMBL document CHEMBL4689842, “EUbOPEN Chemogenomics Library wave 1” (2021).

How the values were obtained:
Assay type in all cases: toxicity, cell-based
Fibroblast = experiment: Multiplex assay against human fibroblast
In short: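 Live cells were stained at seeding with Hoechst33342, BioTracker Green Microtubule Cytoskeleton Dye, MitoTracker Red and Annexin V Alexa Fluor 680, then imaged on a CQ1 microscope at 37°C and 5% CO2 after compound addition. CellPathfinder machine-learning gating split cells into Hoechst high-intensity objects or normal cells. Normal cells were split into healthy, pyknosed or fragmented nuclei, and pyknosed cells into mitotic or apoptotic. Tubulin, mitochondrial-mass and membrane-permeability phenotypes are per cents of healthy-nucleus cells.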

HEK-293T = experiment: Incucyte cell viability with HEK293T; conditions: human, 10 µM, compound concentration 10 uM; further: filed as whole numbers so only -1 and 0 and 1 occur
U2OS = experiment: Incucyte cell viability with U2OS; conditions: human, 10 µM, compound concentration 10 uM; further: filed as whole numbers so only -1 and 0 and 1 occur
[1] = 12 h, 1 µM, compound concentration 1 uM, replicate 1
[2] = 12 h, 1 µM, compound concentration 1 uM, replicate 2
[3] = 12 h, 10 µM, compound concentration 10 uM, replicate 1
[4] = 12 h, 10 µM, compound concentration 10 uM, replicate 2
[5] = 24 h, 1 µM, compound concentration 1 uM, replicate 1
[6] = 24 h, 1 µM, compound concentration 1 uM, replicate 2
[7] = 24 h, 10 µM, compound concentration 10 uM, replicate 1
[8] = 24 h, 10 µM, compound concentration 10 uM, replicate 2
[9] = 48 h, 1 µM, compound concentration 1 uM, replicate 1
[10] = 48 h, 1 µM, compound concentration 1 uM, replicate 2
[11] = 48 h, 10 µM, compound concentration 10 uM, replicate 1
[12] = 48 h, 10 µM, compound concentration 10 uM, replicate 2
[13] = 6 h, replicate number 1, timepoint 6 hours
[14] = 12 h, replicate number 1, timepoint 12 hours
[15] = 18 h, replicate number 1, timepoint 18 hours
[16] = 24 h, replicate number 1, timepoint 24 hours

SMILES: Nc1ccc(C(=O)Nc2cccc(-c3nc(N4CCOCC4)c4oc5ncccc5c4n3)c2)cn1
- Population Apoptotic (%) (Fibroblast; [1]): 63%
- Population Fragmented Nuclei (%) (Fibroblast; [1]): 24%
- Population Healthy Nuclei (%) (Fibroblast; [1]): 43%
- Population Hoechst High Intensity Objects (%) (Fibroblast; [1]): 14%
- Population Mitochondria Different-Phenotype (%) (Fibroblast; [1]): 4%
- Population Mitotic Cells (%) (Fibroblast; [1]): 36%
- Population Normal (%) (Fibroblast; [1]): 85%
- Population Pyknosed Nuclei (%) (Fibroblast; [1]): 31%
- Population Tubulin-Different-Phenotype (%) (Fibroblast; [1]): 60%
- Total Cell Count (Fibroblast; [1]): 134
- Population Apoptotic (%) (Fibroblast; [2]): 9%
- Population Fragmented Nuclei (%) (Fibroblast; [2]): 20%
- Population Healthy Nuclei (%) (Fibroblast; [2]): 61%
- Population Hoechst High Intensity Objects (%) (Fibroblast; [2]): 10%
- Population Mitochondria Different-Phenotype (%) (Fibroblast; [2]): 21%
- Population Mitotic Cells (%) (Fibroblast; [2]): 90%
- Population Normal (%) (Fibroblast; [2]): 89%
- Population Pyknosed Nuclei (%) (Fibroblast; [2]): 17%
- Population Tubulin-Different-Phenotype (%) (Fibroblast; [2]): 28%
- Total Cell Count (Fibroblast; [2]): 55
- Population Apoptotic (%) (Fibroblast; [3]): 54%
- Population Fragmented Nuclei (%) (Fibroblast; [3]): 57%
- Population Healthy Nuclei (%) (Fibroblast; [3]): 28%
- Population Hoechst High Intensity Objects (%) (Fibroblast; [3]): 41%
- Population Mitochondria Different-Phenotype (%) (Fibroblast; [3]): 9%
- Population Mitotic Cells (%) (Fibroblast; [3]): 45%
- Population Normal (%) (Fibroblast; [3]): 58%
- Population Pyknosed Nuclei (%) (Fibroblast; [3]): 13%
- Population Tubulin-Different-Phenotype (%) (Fibroblast; [3]): 80%
- Total Cell Count (Fibroblast; [3]): 554
- Population Apoptotic (%) (Fibroblast; [4]): 51%
- Population Fragmented Nuclei (%) (Fibroblast; [4]): 62%
- Population Healthy Nuclei (%) (Fibroblast; [4]): 15%
- Population Hoechst High Intensity Objects (%) (Fibroblast; [4]): 19%
- Population Mitochondria Different-Phenotype (%) (Fibroblast; [4]): 76%
- Population Mitotic Cells (%) (Fibroblast; [4]): 48%
- Population Normal (%) (Fibroblast; [4]): 80%
- Population Pyknosed Nuclei (%) (Fibroblast; [4]): 22%
- Population Tubulin-Different-Phenotype (%) (Fibroblast; [4]): 90%
- Total Cell Count (Fibroblast; [4]): 69
- Population Apoptotic (%) (Fibroblast; [5]): 38%
- Population Fragmented Nuclei (%) (Fibroblast; [5]): 38%
- Population Healthy Nuclei (%) (Fibroblast; [5]): 39%
- Population Hoechst High Intensity Objects (%) (Fibroblast; [5]): 16%
- Population Mitochondria Different-Phenotype (%) (Fibroblast; [5]): 3%
- Population Mitotic Cells (%) (Fibroblast; [5]): 61%
- Population Normal (%) (Fibroblast; [5]): 83%
- Population Pyknosed Nuclei (%) (Fibroblast; [5]): 21%
- Population Tubulin-Different-Phenotype (%) (Fibroblast; [5]): 64%
- Total Cell Count (Fibroblast; [5]): 169
- Population Apoptotic (%) (Fibroblast; [6]): 21%
- Population Fragmented Nuclei (%) (Fibroblast; [6]): 28%
- Population Healthy Nuclei (%) (Fibroblast; [6]): 52%
- Population Hoechst High Intensity Objects (%) (Fibroblast; [6]): 5%
- Population Mitochondria Different-Phenotype (%) (Fibroblast; [6]): 42%
- Population Mitotic Cells (%) (Fibroblast; [6]): 78%
- Population Normal (%) (Fibroblast; [6]): 95%
- Population Pyknosed Nuclei (%) (Fibroblast; [6]): 18%
- Population Tubulin-Different-Phenotype (%) (Fibroblast; [6]): 27%
- Total Cell Count (Fibroblast; [6]): 57
- Population Apoptotic (%) (Fibroblast; [7]): 68%
- Population Fragmented Nuclei (%) (Fibroblast; [7]): 53%
- Population Healthy Nuclei (%) (Fibroblast; [7]): 32%
- Population Hoechst High Intensity Objects (%) (Fibroblast; [7]): 46%
- Population Mitochondria Different-Phenotype (%) (Fibroblast; [7]): 30%
- Population Mitotic Cells (%) (Fibroblast; [7]): 31%
- Population Normal (%) (Fibroblast; [7]): 53%
- Population Pyknosed Nuclei (%) (Fibroblast; [7]): 13%
- Population Tubulin-Different-Phenotype (%) (Fibroblast; [7]): 76%
- Total Cell Count (Fibroblast; [7]): 514
- Population Apoptotic (%) (Fibroblast; [8]): 84%
- Population Fragmented Nuclei (%) (Fibroblast; [8]): 60%
- Population Healthy Nuclei (%) (Fibroblast; [8]): 5%
- Population Hoechst High Intensity Objects (%) (Fibroblast; [8]): 19%
- Population Mitochondria Different-Phenotype (%) (Fibroblast; [8]): 100%
- Population Mitotic Cells (%) (Fibroblast; [8]): 15%
- Population Normal (%) (Fibroblast; [8]): 80%
- Population Pyknosed Nuclei (%) (Fibroblast; [8]): 34%
- Population Tubulin-Different-Phenotype (%) (Fibroblast; [8]): 100%
- Total Cell Count (Fibroblast; [8]): 80
- Population Apoptotic (%) (Fibroblast; [9]): 66%
- Population Fragmented Nuclei (%) (Fibroblast; [9]): 47%
- Population Healthy Nuclei (%) (Fibroblast; [9]): 45%
- Population Hoechst High Intensity Objects (%) (Fibroblast; [9]): 17%
- Population Mitochondria Different-Phenotype (%) (Fibroblast; [9]): 0%
- Population Mitotic Cells (%) (Fibroblast; [9]): 33%
- Population Normal (%) (Fibroblast; [9]): 82%
- Population Pyknosed Nuclei (%) (Fibroblast; [9]): 7%
- Population Tubulin-Different-Phenotype (%) (Fibroblast; [9]): 60%
- Total Cell Count (Fibroblast; [9]): 190
- Population Apoptotic (%) (Fibroblast; [10]): 0%
- Population Fragmented Nuclei (%) (Fibroblast; [10]): 58%
- Population Healthy Nuclei (%) (Fibroblast; [10]): 41%
- Population Hoechst High Intensity Objects (%) (Fibroblast; [10]): 25%
- Population Mitochondria Different-Phenotype (%) (Fibroblast; [10]): 3%
- Population Mitotic Cells (%) (Fibroblast; [10]): 0%
- Population Normal (%) (Fibroblast; [10]): 74%
- Population Pyknosed Nuclei (%) (Fibroblast; [10]): 0%
- Population Tubulin-Different-Phenotype (%) (Fibroblast; [10]): 76%
- Total Cell Count (Fibroblast; [10]): 205
- Population Apoptotic (%) (Fibroblast; [11]): 51%
- Population Fragmented Nuclei (%) (Fibroblast; [11]): 51%
- Population Healthy Nuclei (%) (Fibroblast; [11]): 25%
- Population Hoechst High Intensity Objects (%) (Fibroblast; [11]): 49%
- Population Mitochondria Different-Phenotype (%) (Fibroblast; [11]): 46%
- Population Mitotic Cells (%) (Fibroblast; [11]): 48%
- Population Normal (%) (Fibroblast; [11]): 50%
- Population Pyknosed Nuclei (%) (Fibroblast; [11]): 23%
- Population Tubulin-Different-Phenotype (%) (Fibroblast; [11]): 78%
- Total Cell Count (Fibroblast; [11]): 516
- Population Apoptotic (%) (Fibroblast; [12]): 100%
- Population Fragmented Nuclei (%) (Fibroblast; [12]): 82%
- Population Healthy Nuclei (%) (Fibroblast; [12]): 14%
- Population Hoechst High Intensity Objects (%) (Fibroblast; [12]): 67%
- Population Mitotic Cells (%) (Fibroblast; [12]): 0%
- Population Normal (%) (Fibroblast; [12]): 32%
- Population Pyknosed Nuclei (%) (Fibroblast; [12]): 2%
- Population Tubulin-Different-Phenotype (%) (Fibroblast; [12]): 73%
- Total Cell Count (Fibroblast; [12]): 323
- Growth Rate (HEK-293T; 0 h, replicate number 2, timepoint 0 hours): 0
- Growth Rate (HEK-293T; [13]): 0
- Growth Rate (HEK-293T; [14]): 0
- Growth Rate (HEK-293T; [15]): 0
- Growth Rate (HEK-293T; [16]): 0
- Growth Rate (U2OS; 0 h, replicate number 1, timepoint 0 hours): 0
- Growth Rate (U2OS; [13]): 1
- Growth Rate (U2OS; [14]): 0
- Growth Rate (U2OS; [15]): 0
- Growth Rate (U2OS; 18 h, replicate number 2, timepoint 18 hours): 1
- Growth Rate (U2OS; [16]): 0
